From ChEMBL document CHEMBL5678801, “A benzothiophene inhibitor of mitogen-activated protein kinase-activated protein kinase 2 inhibits tumor necrosis factor alpha production and has oral anti-inflammatory efficacy in acute and chronic models of inflammation” (J Pharmacol Exp Ther, 2010) come the findings set out here.

The nature of data set [1]: Unbound plasma concentration in po dosed LPS-induced Lewis rat model at ED50 concentration measured after 5.5 hrs of initial dose by LC-MS/MS analysis. The class given is ADME, organism-based. The conditions noted are these: in vivo. An outline of the steps:
(§1)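 Male Lewis rats (225-250 g, 5 per group) were fasted 18 h, then dosed orally at 0.2-60 mg/kg as a suspension in 0.5% methylcellulose/0.025% Tween 20. LPS 1 mg/kg was given i.v. 4 h later. Blood was taken by cardiac puncture 90 min after LPS. Serum TNFα was read by ELISA and drug by LC-MS/MS, three independent experiments. 4-parameter fit. Unbound values were corrected with measured rat plasma protein binding.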

The nature of data set [2]: Cytotoxicity against human PBMC cells assessed as reduction in cell viability at upto 20 uM. The class given is toxicity, cell-based.
Data set [3] can be described thus: Plasma protein binding in rat. The class given is ADME, cell-free. In short, it runs like this:
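Binding to rat and human plasma was measured in vitro by ultracentrifugation.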

The target in data set [4] is T1, MAP kinase-activated protein kinase 2 (Homo sapiens, UniProt P49137).
Target sequence in this assay (P49137 whole entry, looked up): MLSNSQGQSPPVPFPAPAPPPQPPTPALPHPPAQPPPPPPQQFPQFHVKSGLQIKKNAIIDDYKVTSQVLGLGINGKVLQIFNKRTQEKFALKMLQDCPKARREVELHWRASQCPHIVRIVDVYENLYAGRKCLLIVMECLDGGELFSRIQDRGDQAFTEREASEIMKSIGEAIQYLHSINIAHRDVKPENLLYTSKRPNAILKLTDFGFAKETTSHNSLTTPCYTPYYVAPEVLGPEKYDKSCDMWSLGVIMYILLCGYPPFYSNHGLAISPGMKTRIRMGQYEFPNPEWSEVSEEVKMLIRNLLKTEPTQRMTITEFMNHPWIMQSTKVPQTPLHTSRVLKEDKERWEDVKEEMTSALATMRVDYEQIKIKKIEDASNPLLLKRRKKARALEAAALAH
For data set [5], the target named is T2, Serine/threonine-protein kinase 17A (Homo sapiens, UniProt Q9UEE5).
T2 sequence (Q9UEE5 whole entry): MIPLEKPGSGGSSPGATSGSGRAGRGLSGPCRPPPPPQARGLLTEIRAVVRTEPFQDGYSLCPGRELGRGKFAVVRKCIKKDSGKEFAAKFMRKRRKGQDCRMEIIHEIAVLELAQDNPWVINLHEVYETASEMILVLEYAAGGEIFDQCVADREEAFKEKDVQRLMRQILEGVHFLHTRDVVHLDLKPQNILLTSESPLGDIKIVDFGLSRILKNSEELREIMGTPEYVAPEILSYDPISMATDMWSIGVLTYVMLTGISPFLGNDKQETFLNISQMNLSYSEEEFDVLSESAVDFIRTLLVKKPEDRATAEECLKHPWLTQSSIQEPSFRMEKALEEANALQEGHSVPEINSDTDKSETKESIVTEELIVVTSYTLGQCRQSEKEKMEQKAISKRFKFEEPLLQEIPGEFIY
In words: Inhibition of DRAK1 (unknown origin). In short, it runs like this:
(§2)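 Kinase panel: 200 kinases were first screened at 1 μM inhibitor for percent inhibition. Those above 50% inhibition were then titrated for IC50. MgATP was fixed at the Km(app) determined for each enzyme.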

A short description of data set [6]: Antiinflammatory activity in human Whole blood cell assessed as inhibition of LPS induced IL-6 production preincubated for 1 hr followed by LPS stimulation and measured after 16 hrs by MSD analysis. The class given is functional, cell-based. In short, it runs like this: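 Human whole blood was stimulated ex vivo with LPS 100 ng/ml. Plasma cytokines were read by MSD 4-plex: TNFα at 4 h; IL-1β, IL-6 and IL-8 at 16 h. Data are means ±S.E.M. of two independent experiments in duplicate, three donors. IC50 by 4-parameter nonlinear regression.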

Data set [7] deals with MAP kinase-interacting serine/threonine-protein kinase 2 (Homo sapiens, UniProt Q9HBH9). Briefly: Inhibition of recombinant MNK2 (unknown origin) using KKKALSRQLSVAA as substrate incubated for 1 hr followed by substrate addition in presence of ATP. In short, it runs like this: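 Recombinant MAPKAP kinase was first activated with activated p38α (1:50 molar ratio) and 250 μM ATP for 1 hr at 30°C. Activity was then assayed at Km(app) MgATP by ion-exchange separation of 33P-labeled product peptide. IC50 was taken from duplicate experiments.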

The target of data set [8] is Cyclin-dependent kinase 1/cyclin B1 (Homo sapiens, UniProt P06493). In words: Inhibition of CDK1/cycB (unknown origin). Type of data set: protein-complex assay. An outline of the steps:
as §2

Data set [9] can be described thus: Antiinflammatory activity in human PBMC cells assessed as inhibition of LPS induced IL-6 production preincubated for 1 hr followed by LPS stimulation and measured after 16 hrs by MSD analysis. Type of data set: functional, cell-based. In short, it runs like this:
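Human PBMCs were pretreated with compound for 1 h (<1% DMSO final), then stimulated with LPS 100 ng/ml at 37°C. Cytokines in culture media were read by MSD 4-plex: TNFα at 4 h; IL-1β, IL-6 and IL-8 at 16 h. Data are means ±S.E.M. of two independent experiments in duplicate, three donors. IC50 by 4-parameter nonlinear regression.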

The nature of data set [10]: Plasma concentration in po dosed LPS-induced Lewis rat model at ED50 concentration measured after 5.5 hrs of initial dose by LC-MS/MS analysis. The class given is ADME, organism-based. An outline of the steps:
as §1

For data set [11], the target named is T3, MAP kinase-activated protein kinase 5 (Homo sapiens, UniProt Q8IW41).
T3 sequence (Q8IW41 whole entry): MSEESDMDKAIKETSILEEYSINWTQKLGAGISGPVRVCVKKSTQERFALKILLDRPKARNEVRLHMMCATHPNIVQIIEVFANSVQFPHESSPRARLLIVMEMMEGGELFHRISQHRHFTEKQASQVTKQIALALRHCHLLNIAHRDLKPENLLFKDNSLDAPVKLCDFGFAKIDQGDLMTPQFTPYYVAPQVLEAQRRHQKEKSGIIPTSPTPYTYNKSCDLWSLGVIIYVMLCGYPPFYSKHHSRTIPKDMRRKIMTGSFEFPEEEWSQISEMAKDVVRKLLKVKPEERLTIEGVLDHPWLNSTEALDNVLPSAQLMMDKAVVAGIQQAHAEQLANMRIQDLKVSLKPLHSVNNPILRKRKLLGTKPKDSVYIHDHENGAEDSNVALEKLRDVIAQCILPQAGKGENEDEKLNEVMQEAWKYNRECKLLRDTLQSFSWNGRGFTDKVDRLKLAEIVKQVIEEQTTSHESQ
In words: Inhibition of recombinant PRAK (unknown origin) expressed in Escherichia coli using KKKALSRQLSVAA as substrate incubated for 1 hr followed by substrate addition in presence of ATP. An outline of the steps: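 Recombinant kinase first activated with activated p38α (1:50 molar ratio) and 250 μM ATP for 1 hr at 30°C. Activity measured by 33P-labelled product peptide, separated by ion exchange. MgATP fixed at the Km(app) determined for each enzyme. IC50 values from duplicate experiments.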

The nature of data set [12]: Volume of distribution at steady state in Sprague-Dawley rat measured upto 24 hrs by […] analysis. Type of data set: ADME. Conditions: in vivo, read-out: Vdss. An outline of the steps: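 Male Sprague-Dawley rats (275-300 g), carotid-catheterized and acclimated overnight. Dosing was i.v. at 1 mpk (n=2) in 70% saline/20% PEG-400/10% ethanol, or oral at 3 mpk (n=3) as a suspension in 0.5% HPMC/Tween. Plasma drug was measured by LC-MS/MS. Cmax and Tmax were read from individual profiles. t½ came from the terminal log-linear slope and AUC by the linear trapezoidal rule. CL = dose/AUC0-∞, Vdss = CL×MRT, F = dose-normalized AUC po/iv.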

Data set [13] addresses T1, MAP kinase-activated protein kinase 2. Briefly: Binding affinity to recombinant N-terminal truncated MK2 (45 to 371 residues) (unknown origin) expressed in Escherichia coli assessed as dissociation constant measured after 15 mins by surface plasmon resonance spectroscopy analysis. In short, it runs like this: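 SPR on biotinylated MK2 captured on a streptavidin-coated CM5 chip, at 25°C. Running buffer was 10 mM HEPES, 150 mM NaCl, 0.005% P20, flowing at 60 μl/min. Compound at 1-100 nM was injected for 4 min, then dissociation was followed for 15 min. Real-time binding kinetics were recorded.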
Target sequence in this assay (P49137 whole entry): as the sequence (P49137 whole entry, looked up) above

MAP kinase-interacting serine/threonine-protein kinase 2, sequence (Q9HBH9 whole entry): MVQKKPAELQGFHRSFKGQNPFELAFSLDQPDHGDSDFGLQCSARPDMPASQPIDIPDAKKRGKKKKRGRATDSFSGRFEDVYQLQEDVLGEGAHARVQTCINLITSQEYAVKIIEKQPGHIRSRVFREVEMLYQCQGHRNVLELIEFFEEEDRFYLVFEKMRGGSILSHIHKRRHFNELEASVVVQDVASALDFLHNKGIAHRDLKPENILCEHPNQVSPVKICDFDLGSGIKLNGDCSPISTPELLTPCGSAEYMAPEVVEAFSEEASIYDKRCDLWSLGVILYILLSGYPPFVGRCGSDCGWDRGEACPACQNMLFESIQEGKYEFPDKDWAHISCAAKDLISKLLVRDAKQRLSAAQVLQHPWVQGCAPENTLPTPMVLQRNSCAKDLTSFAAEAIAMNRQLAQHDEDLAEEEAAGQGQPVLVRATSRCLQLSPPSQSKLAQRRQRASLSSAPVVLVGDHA
Cyclin-dependent kinase 1/cyclin B1, sequence (P06493 whole entry): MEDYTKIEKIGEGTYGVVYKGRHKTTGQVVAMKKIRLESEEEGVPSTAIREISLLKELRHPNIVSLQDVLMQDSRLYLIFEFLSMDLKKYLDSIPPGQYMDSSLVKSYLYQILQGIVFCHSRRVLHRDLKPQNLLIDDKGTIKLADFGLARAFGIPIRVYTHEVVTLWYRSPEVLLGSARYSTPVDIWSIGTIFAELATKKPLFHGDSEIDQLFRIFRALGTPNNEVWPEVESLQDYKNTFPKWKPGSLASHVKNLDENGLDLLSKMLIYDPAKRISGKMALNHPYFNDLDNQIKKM
Cyclin-dependent kinase 1/cyclin B1, sequence (P14635 whole entry, further chain): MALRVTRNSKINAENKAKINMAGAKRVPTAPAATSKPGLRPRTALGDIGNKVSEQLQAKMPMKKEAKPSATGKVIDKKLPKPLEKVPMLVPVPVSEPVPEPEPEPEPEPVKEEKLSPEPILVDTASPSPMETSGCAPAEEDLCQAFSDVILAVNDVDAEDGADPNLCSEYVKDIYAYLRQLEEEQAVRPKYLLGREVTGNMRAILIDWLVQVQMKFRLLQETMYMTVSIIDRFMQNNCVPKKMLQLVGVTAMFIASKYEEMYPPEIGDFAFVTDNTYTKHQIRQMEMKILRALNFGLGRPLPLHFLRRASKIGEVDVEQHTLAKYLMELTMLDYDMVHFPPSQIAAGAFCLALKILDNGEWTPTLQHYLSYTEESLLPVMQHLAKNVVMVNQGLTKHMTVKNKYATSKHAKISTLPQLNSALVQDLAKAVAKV

`Cc1ccc(-c2ccc3c(ccc4sc5c(c43)NC[C@@H](C)NC5=O)n2)cn1` had a Cp(f) in data set [1] of 110 nM. The Activity entry in [2] is “Non-Toxic”. The compound further came in with a PPB in data set [3] of 92.1%. Further, the T1/2 in data set [4] turned out to be 2.43 min. Also, the IC50 turned out to be 71 nM in [5]; 10300 nM in data set [6]; 148 nM in [7]; 354 nM in data set [8]; 1400 nM in data set [9]; 5 nM in [11]. This compound also came in with a concentration at 5.5 h in data set [10] of 1400 nM. The Vd in [12] was determined as 1.5 L/kg. Besides, the Kd in data set [13] was 5.9 nM.
